Measurements published in ChEMBL document CHEMBL1125651, “Nucleosides and nucleotides. 95. Improved synthesis of 1-(2-azido-2-deoxy-beta-D-arabinofuranosyl)cytosine (cytarazid) and -thymine. Inhibitory spectrum of cytarazid on the growth of various human tumor cells in vitro” (J Med Chem, 1991).
Values after ≈ are worked out from the molar mass of the structure shown. One block for each compound: values may come before it.

Columns and labels:
T-24 = assay: In vitro inhibitory effect measured against human bladder transitional cell carcinoma T-24 tumor cells; assay type: functional, cell-based
Procedure, shortened: (§1)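 Cells seeded at 1 × 10^4 cells/mL in RPMI 1640 with 10% heat-inactivated FBS and 50 μg/mL kanamycin. Cultured 72 h at 37 °C in a CO2 incubator with a range of compound concentrations. Viability read by MTT colorimetric assay at OD 570 nm against untreated control wells. IC50 is the μg/mL concentration giving 50% growth inhibition; representative of three separate experiments.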

SAOS-2 = assay: In vitro inhibitory effect measured against human osteosarcoma SAOS-2 tumor cells; assay type: functional, cell-based; procedure, shortened: as §1
HOS-TE85 = assay: In vitro inhibitory effect measured against human osteosarcoma MNNG-HOS tumor cells; assay type: functional, cell-based; procedure, shortened: as §1
HOS [1] = assay: In vitro inhibitory effect measured against human osteosarcoma HOS tumor cells; assay type: functional, cell-based; procedure, shortened: as §1
HT-1080 = assay: In vitro inhibitory effect measured against human fibrosarcoma HT1080 tumor cells; assay type: functional, cell-based; procedure, shortened: as §1
MFH-ST [2] = assay: In vitro inhibitory effect measured against human malignant fibrous histiocytoma MFH-ST tumor cells; assay type: functional, cell-based; procedure, shortened: as §1
MG-63 [3] = assay: In vitro inhibitory effect measured against human osteosarcoma MG-63 tumor cells; assay type: functional, cell-based; procedure, shortened: as §1
PC-9 = assay: In vitro inhibitory effect measured against human lung adenocarcinoma PC-9 tumor cells; assay type: functional, cell-based; procedure, shortened: as §1
ST-KM-1 [4] = assay: In vitro inhibitory effect measured against human stomach adenocarcinoma ST-KM tumor cells; assay type: functional, cell-based; procedure, shortened: as §1
PC-6 = assay: In vitro inhibitory effect measured against human lung small-cell carcinoma PC-6 tumor cells; assay type: functional, cell-based; procedure, shortened: as §1
PC-3 [5] = assay: In vitro inhibitory effect measured against human lung adenocarcinoma PC-3 tumor cells; assay type: functional, cell-based; procedure, shortened: as §1
U2OS [6] = assay: In vitro inhibitory effect measured against human osteosarcoma U20-S tumor cells; assay type: functional, cell-based; procedure, shortened: as §1
OST [7] = assay: In vitro inhibitory effect measured against human osteosarcoma OST tumor cells; assay type: functional, cell-based; procedure, shortened: as §1
MKN-28 = assay: In vitro inhibitory effect measured against human stomach adenocarcinoma MKN-28 tumor cells; assay type: functional, cell-based; procedure, shortened: as §1
QG-56 [8] = assay: In vitro inhibitory effect measured against human lung suamous-cell carcinoma QG-56 tumor cells; assay type: functional, cell-based; procedure, shortened: as §1
NUGC-4 [9] = assay: In vitro inhibitory effect measured against human stomach adenocarcinoma NUGC-4 tumor cells; assay type: functional, cell-based; procedure, shortened: as §1
PC-8 = assay: In vitro inhibitory effect measured against human lung adenocarcinoma PC-8 tumor cells; assay type: functional, cell-based; procedure, shortened: as §1
NCC = assay: In vitro inhibitory effect measured against human renal cell carcinoma NCC-nu tumor cells; assay type: functional, cell-based; procedure, shortened: as §1
SK-ES1 = assay: In vitro inhibitory effect measured against human osteosarcoma SK-ES-1 tumor cells; assay type: functional, cell-based; procedure, shortened: as §1
PC-13 [10] = assay: In vitro inhibitory effect measured against human lung large-cell carcinoma PC-13 tumor cells; assay type: functional, cell-based; procedure, shortened: as §1
KHOS-321H = assay: In vitro inhibitory effect measured against human osteosarcoma KHOS-321H tumor cells; assay type: functional, cell-based; procedure, shortened: as §1
HOS [11] = assay: In vitro inhibitory effect measured against human osteosarcoma HOS tumor cells at 100 ug/mL; assay type: functional
Procedure, shortened: (§2)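 MTT viability assay after 72 h exposure at 37 °C in a CO2 incubator. Cells at 1 × 10^4 cells/mL in RPMI 1640 with 10% heat-inactivated FBS and 50 μg/mL kanamycin. Percent inhibition = [1 − OD570 of sample/OD570 of untreated control] × 100. Representative of three separate experiments.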

PC-13 [12] = assay: In vitro inhibitory effect measured against human lung large-cell carcinoma PC-13 tumor cells at 100 ug/mL; assay type: functional; procedure, shortened: as §2
MG-63 [13] = assay: In vitro inhibitory effect measured against human osteosarcoma MG-63 tumor cells at 100 ug/mL; assay type: functional; procedure, shortened: as §2
PC-3 [14] = assay: In vitro inhibitory effect measured against human lung adenocarcinoma PC-3 tumor cells at 100 ug/mL; assay type: functional; procedure, shortened: as §2
ST-KM-1 [15] = assay: In vitro inhibitory effect measured against human stomach adenocarcinoma ST-KM tumor cells at 100 ug/mL; assay type: functional; procedure, shortened: as §2
MFH-ST [16] = assay: In vitro inhibitory effect measured against human malignant fibrous histiocytoma MFH-ST tumor cells at 100 ug/mL; assay type: functional; procedure, shortened: as §2
OST [17] = assay: In vitro inhibitory effect measured against human osteosarcoma OST tumor cells at 100 ug/mL; assay type: functional; procedure, shortened: as §2
U2OS [18] = assay: In vitro inhibitory effect measured against human osteosarcoma U20-S tumor cells at 100 ug/mL; assay type: functional; procedure, shortened: as §2
NUGC-4 [19] = assay: In vitro inhibitory effect measured against human stomach adenocarcinoma NUGC-4 tumor cells at 100 ug/mL; assay type: functional; procedure, shortened: as §2
QG-56 [20] = assay: In vitro inhibitory effect measured against human lung suamous-cell carcinoma QG-56 tumor cells at 100 ug/mL; assay type: functional; procedure, shortened: as §2

IC50 (T-24): 0.56 µg/mL (≈ 2.09 µM)
IC50 (SAOS-2): 2.8 µg/mL (≈ 10.4 µM)
IC50 (HOS-TE85): 1.5 µg/mL (≈ 5.59 µM)
IC50 (HOS [1]): 9.4 µg/mL (≈ 35 µM)
IC50 (HT-1080): 1.6 µg/mL (≈ 5.96 µM)
IC50 (MFH-ST [2]): 14 µg/mL (≈ 52.2 µM)
IC50 (MG-63 [3]): 30 µg/mL (≈ 112 µM)
IC50 (PC-9): 1 µg/mL (≈ 3.73 µM)
IC50 (ST-KM-1 [4]): 1.1 µg/mL (≈ 4.1 µM)
IC50 (PC-6): 18 µg/mL (≈ 67.1 µM)
IC50 (PC-3 [5]): 18 µg/mL (≈ 67.1 µM)
IC50 (U2OS [6]): 14 µg/mL (≈ 52.2 µM)
IC50 (OST [7]): 6.4 µg/mL (≈ 23.9 µM)
IC50 (MKN-28): 2.2 µg/mL (≈ 8.2 µM)
IC50 (QG-56 [8]): 5.4 µg/mL (≈ 20.1 µM)
IC50 (NUGC-4 [9]): 1.4 µg/mL (≈ 5.22 µM)
IC50 (PC-8): 1.2 µg/mL (≈ 4.47 µM)
IC50 (NCC): 1.8 µg/mL (≈ 6.71 µM)
IC50 (SK-ES1): 1.1 µg/mL (≈ 4.1 µM)
IC50 (PC-13 [10]): 18 µg/mL (≈ 67.1 µM)
IC50 (KHOS-321H): 0.62 µg/mL (≈ 2.31 µM)
Structure (SMILES): [N-]=[N+]=N[C@H]1[C@H](O)[C@@H](CO)O[C@H]1n1ccc(N)nc1=O [CYTARAZID]

IC50 (SAOS-2): 2.7 µg/mL (≈ 11.1 µM)
IC50 (HOS-TE85): 2.6 µg/mL (≈ 10.7 µM)
IC50 (HT-1080): 0.13 µg/mL (≈ 0.534 µM)
IC50 (PC-9): 1.6 µg/mL (≈ 6.58 µM)
IC50 (MKN-28): 4.5 µg/mL (≈ 18.5 µM)
IC50 (PC-8): 0.28 µg/mL (≈ 1.15 µM)
IC50 (NCC): 0.13 µg/mL (≈ 0.534 µM)
IC50 (SK-ES1): 0.09 µg/mL (≈ 0.37 µM)
IC50 (KHOS-321H): 0.27 µg/mL (≈ 1.11 µM)
Structure (SMILES): Nc1ccn([C@@H]2O[C@H](CO)[C@@H](O)[C@@H]2O)c(=O)n1 [CYTARABINE]
inhibition at 100 µg/mL (HOS [11]): 45.4%
inhibition at 100 µg/mL (PC-13 [12]): 40%
inhibition at 100 µg/mL (MG-63 [13]): 29.5%
inhibition at 100 µg/mL (PC-3 [14]): 46.2%
inhibition at 100 µg/mL (ST-KM-1 [15]): 48.6%
inhibition at 100 µg/mL (MFH-ST [16]): 47.9%
inhibition at 100 µg/mL (OST [17]): 48%
inhibition at 100 µg/mL (U2OS [18]): 43.9%
inhibition at 100 µg/mL (NUGC-4 [19]): 49.9%
inhibition at 100 µg/mL (QG-56 [20]): 24.4%
